Experimental data published in publication PMC3778312 (British Journal of Cancer, 2013).

Legend:
A-549 NSCLC xenografts = settings: single agent; ref Ihle et al, 2005; Koul et al, 2010; cited from earlier work
PI-3Kβ = settings: read-out: IC50 against PI-3Kβ; ref Wipf et al, 2004; cited from earlier work
[1] = Phase 1 safety monitoring of PX-866 with docetaxel; type: in vivo, human
Summary of the method: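 Open-label dose escalation in cohorts of 6–9 patients at 4, 6 or 8 mg oral daily test compound plus docetaxel 75 mg m−2 IV every 21 days, with dexamethasone premedication. All patients receiving ≥1 dose had vital signs, labs and exams; AEs were graded by NCI CTCAE v4.02. DLTs included related grade ≥3 events, febrile grade 3/4 neutropenia, platelets <25 000 per μl and ANC <500 per μl for >7 days.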

For `C=CCN(/C=C1/C(=O)O[C@H](COC)[C@@]2(C)C1=C(O)C(=O)C1=C2[C@H](OC(C)=O)C[C@]2(C)C(=O)CC[C@@H]12)CC=C` [PX-866], the tumour growth (A-549 NSCLC xenografts) is listed as “delays tumour growth”, the IC50 (PI-3Kβ) is listed as 88 ± 27 nM and the “patients requiring PX-866 dose reductions” value ([1]; 4 out of 43, all in the 8 mg cohort, vomiting and/or diarrhoea) is listed as 9%. The “Treatment-emergent AE: Alopecia” value ([1]; PX-866 4 mg + docetaxel, N=10) was 2 (20) N (%), the “Treatment-emergent AE: Anaemia” value ([1]; PX-866 4 mg + docetaxel, N=10) was 2 (20) N (%) and the “Treatment-emergent AE: Arthralgia” value ([1]; PX-866 4 mg + docetaxel, N=10) was 0 (0) N (%). For the same molecule, the “Treatment-emergent AE: Asthenia” value ([1]; PX-866 4 mg + docetaxel, N=10) was 1 (10) N (%), the “Treatment-emergent AE: Bone pain” value ([1]; PX-866 4 mg + docetaxel, N=10) was 0 (0) N (%) and the “Treatment-emergent AE: Cough” value ([1]; PX-866 4 mg + docetaxel, N=10) was 2 (20) N (%). The “Treatment-emergent AE: Decreased appetite” value ([1]; PX-866 4 mg + docetaxel, N=10) was 1 (10) N (%), the “Treatment-emergent AE: Dehydration” value ([1]; PX-866 4 mg + docetaxel, N=10) was 3 (30) N (%) and the “Treatment-emergent AE: Diarrhoea” value ([1]; PX-866 4 mg + docetaxel, N=10) was 7 (70) N (%). For the same molecule, the “Treatment-emergent AE: Dizziness” value ([1]; PX-866 4 mg + docetaxel, N=10) was 1 (10) N (%), the “Treatment-emergent AE: Dysgeusia” value ([1]; PX-866 4 mg + docetaxel, N=10) was 2 (20) N (%) and the “Treatment-emergent AE: Epistaxis” value ([1]; PX-866 4 mg + docetaxel, N=10) was 1 (10) N (%). For the same molecule, the “Treatment-emergent AE: Fatigue” value ([1]; PX-866 4 mg + docetaxel, N=10) was 6 (60) N (%), the “Treatment-emergent AE: Hypokalemia” value ([1]; PX-866 4 mg + docetaxel, N=10) was 2 (20) N (%) and the “Treatment-emergent AE: Nausea” value ([1]; PX-866 4 mg + docetaxel, N=10) was 5 (50) N (%). For the same molecule, the “Treatment-emergent AE: Neutropenia” value ([1]; PX-866 4 mg + docetaxel, N=10) was 6 (60) N (%), the “Treatment-emergent AE: Oedema peripheral” value ([1]; PX-866 4 mg + docetaxel, N=10) was 4 (40) N (%) and the “Treatment-emergent AE: Oropharyngeal pain” value ([1]; PX-866 4 mg + docetaxel, N=10) was 1 (10) N (%). For the same molecule, the “Treatment-emergent AE: Pyrexia” value ([1]; PX-866 4 mg + docetaxel, N=10) was 1 (10) N (%), the “Treatment-emergent AE: Stomatitis” value ([1]; PX-866 4 mg + docetaxel, N=10) was 1 (10) N (%) and the “Treatment-emergent AE: Vomiting” value ([1]; PX-866 4 mg + docetaxel, N=10) was 3 (30) N (%). For the same molecule, the “Treatment-emergent AEs, frequency by severity: Grade 1” value ([1]; PX-866 4 mg + docetaxel, N=10) was 32 (56) N (%), the “Treatment-emergent AEs, frequency by severity: Grade 2” value ([1]; PX-866 4 mg + docetaxel, N=10) was 10 (18) N (%) and the “Treatment-emergent AEs, frequency by severity: Grade 3” value ([1]; PX-866 4 mg + docetaxel, N=10) was 8 (14) N (%). For the same molecule, the “Treatment-emergent AEs, frequency by severity: Grade 4” value ([1]; PX-866 4 mg + docetaxel, N=10) was 7 (12) N (%), the “Treatment-emergent AEs, frequency by severity: Grade 5” value ([1]; PX-866 4 mg + docetaxel, N=10) was 0 (0) N (%) and the “Treatment-emergent AE: Alopecia” value ([1]; PX-866 6 mg + docetaxel, N=10) was 6 (60) N (%). The “Treatment-emergent AE: Anaemia” value ([1]; PX-866 6 mg + docetaxel, N=10) was 2 (20) N (%), the “Treatment-emergent AE: Arthralgia” value ([1]; PX-866 6 mg + docetaxel, N=10) was 2 (20) N (%) and the “Treatment-emergent AE: Asthenia” value ([1]; PX-866 6 mg + docetaxel, N=10) was 4 (40) N (%). For the same molecule, the “Treatment-emergent AE: Bone pain” value ([1]; PX-866 6 mg + docetaxel, N=10) was 4 (40) N (%), the “Treatment-emergent AE: Constipation” value ([1]; PX-866 6 mg + docetaxel, N=10) was 3 (30) N (%) and the “Treatment-emergent AE: Cough” value ([1]; PX-866 6 mg + docetaxel, N=10) was 5 (50) N (%). For the same molecule, the “Treatment-emergent AE: Decreased appetite” value ([1]; PX-866 6 mg + docetaxel, N=10) was 4 (40) N (%), the “Treatment-emergent AE: Dehydration” value ([1]; PX-866 6 mg + docetaxel, N=10) was 1 (10) N (%) and the “Treatment-emergent AE: Diarrhoea” value ([1]; PX-866 6 mg + docetaxel, N=10) was 8 (80) N (%). For the same molecule, the “Treatment-emergent AE: Dizziness” value ([1]; PX-866 6 mg + docetaxel, N=10) was 2 (20) N (%), the “Treatment-emergent AE: Dysgeusia” value ([1]; PX-866 6 mg + docetaxel, N=10) was 3 (30) N (%) and the “Treatment-emergent AE: Epistaxis” value ([1]; PX-866 6 mg + docetaxel, N=10) was 2 (20) N (%). The “Treatment-emergent AE: Fatigue” value ([1]; PX-866 6 mg + docetaxel, N=10) was 7 (70) N (%), the “Treatment-emergent AE: Hypokalemia” value ([1]; PX-866 6 mg + docetaxel, N=10) was 1 (10) N (%) and the “Treatment-emergent AE: Nausea” value ([1]; PX-866 6 mg + docetaxel, N=10) was 4 (40) N (%). The “Treatment-emergent AE: Neutropenia” value ([1]; PX-866 6 mg + docetaxel, N=10) was 5 (50) N (%), the “Treatment-emergent AE: Oedema peripheral” value ([1]; PX-866 6 mg + docetaxel, N=10) was 6 (60) N (%) and the “Treatment-emergent AE: Oropharyngeal pain” value ([1]; PX-866 6 mg + docetaxel, N=10) was 1 (10) N (%). The “Treatment-emergent AE: Pyrexia” value ([1]; PX-866 6 mg + docetaxel, N=10) was 4 (40) N (%), the “Treatment-emergent AE: Stomatitis” value ([1]; PX-866 6 mg + docetaxel, N=10) was 4 (40) N (%) and the “Treatment-emergent AE: Vomiting” value ([1]; PX-866 6 mg + docetaxel, N=10) was 5 (50) N (%). The “Treatment-emergent AEs, frequency by severity: Grade 1” value ([1]; PX-866 6 mg + docetaxel, N=10) was 36 (49) N (%), the “Treatment-emergent AEs, frequency by severity: Grade 2” value ([1]; PX-866 6 mg + docetaxel, N=10) was 30 (41) N (%) and the “Treatment-emergent AEs, frequency by severity: Grade 3” value ([1]; PX-866 6 mg + docetaxel, N=10) was 5 (7) N (%). The “Treatment-emergent AEs, frequency by severity: Grade 4” value ([1]; PX-866 6 mg + docetaxel, N=10) was 3 (4) N (%), the “Treatment-emergent AEs, frequency by severity: Grade 5” value ([1]; PX-866 6 mg + docetaxel, N=10) was 0 (0) N (%) and the “Treatment-emergent AE: Alopecia” value ([1]; PX-866 8 mg + docetaxel, N=23) was 4 (17) N (%). The “Treatment-emergent AE: Anaemia” value ([1]; PX-866 8 mg + docetaxel, N=23) was 9 (39) N (%), the “Treatment-emergent AE: Arthralgia” value ([1]; PX-866 8 mg + docetaxel, N=23) was 5 (22) N (%) and the “Treatment-emergent AE: Asthenia” value ([1]; PX-866 8 mg + docetaxel, N=23) was 6 (26) N (%). The “Treatment-emergent AE: Bone pain” value ([1]; PX-866 8 mg + docetaxel, N=23) was 5 (22) N (%), the “Treatment-emergent AE: Constipation” value ([1]; PX-866 8 mg + docetaxel, N=23) was 8 (35) N (%) and the “Treatment-emergent AE: Cough” value ([1]; PX-866 8 mg + docetaxel, N=23) was 3 (13) N (%). The “Treatment-emergent AE: Decreased appetite” value ([1]; PX-866 8 mg + docetaxel, N=23) was 10 (44) N (%), the “Treatment-emergent AE: Dehydration” value ([1]; PX-866 8 mg + docetaxel, N=23) was 11 (48) N (%) and the “Treatment-emergent AE: Diarrhoea” value ([1]; PX-866 8 mg + docetaxel, N=23) was 18 (78) N (%). For the same molecule, the “Treatment-emergent AE: Dizziness” value ([1]; PX-866 8 mg + docetaxel, N=23) was 4 (17) N (%), the “Treatment-emergent AE: Dysgeusia” value ([1]; PX-866 8 mg + docetaxel, N=23) was 3 (13) N (%) and the “Treatment-emergent AE: Epistaxis” value ([1]; PX-866 8 mg + docetaxel, N=23) was 4 (17) N (%). The “Treatment-emergent AE: Fatigue” value ([1]; PX-866 8 mg + docetaxel, N=23) was 13 (57) N (%).
